Source: publication PMC7024744 (Journal of Pesticide Science, 2020)

Assays:
V. mali = test: fungicidal activity in vitro, mycelium growth rate method; assay type: cell-based; details: Cytospora mali, read-out: Antifungal activity in vitro, inhibition, V. mali
How it was run: (§1)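 Mycelium growth rate method. Test compounds were dissolved in acetone as a 100 mg/L stock and tested at 50 mg/L. Boscalid served as positive control and acetone as negative control. Plates were incubated at 25°C. Inhibition (%) was calculated from the average mycelial diameter (mm) with compound versus the negative-control diameter.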

B. cinerea = test: as above; assay type: cell-based; details: Botrytis cinerea, read-out: Antifungal activity in vitro, inhibition, B. cinerea
How it was run: as §1

porcine SDH = porcine SDH (Sus scrofa, UniProt A5GZW8+D0VWV4+Q007T0+Q0QF01); test: SDH enzymatic inhibition assay; assay type: biochemical, swine
How it was run: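 Porcine SDH quantified by double-antibody sandwich ELISA. Plates were coated with purified porcine SDH antibody, then monoclonal antibody and HRP-labelled SDH antibody were added. After washing, TMB substrate was added, followed by acid. OD was read at 450 nm. SDH activity concentration was taken from a standard curve of standard-substance concentration against OD and corrected for sample dilution.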

Chain of porcine SDH (Q0QF01 43-664): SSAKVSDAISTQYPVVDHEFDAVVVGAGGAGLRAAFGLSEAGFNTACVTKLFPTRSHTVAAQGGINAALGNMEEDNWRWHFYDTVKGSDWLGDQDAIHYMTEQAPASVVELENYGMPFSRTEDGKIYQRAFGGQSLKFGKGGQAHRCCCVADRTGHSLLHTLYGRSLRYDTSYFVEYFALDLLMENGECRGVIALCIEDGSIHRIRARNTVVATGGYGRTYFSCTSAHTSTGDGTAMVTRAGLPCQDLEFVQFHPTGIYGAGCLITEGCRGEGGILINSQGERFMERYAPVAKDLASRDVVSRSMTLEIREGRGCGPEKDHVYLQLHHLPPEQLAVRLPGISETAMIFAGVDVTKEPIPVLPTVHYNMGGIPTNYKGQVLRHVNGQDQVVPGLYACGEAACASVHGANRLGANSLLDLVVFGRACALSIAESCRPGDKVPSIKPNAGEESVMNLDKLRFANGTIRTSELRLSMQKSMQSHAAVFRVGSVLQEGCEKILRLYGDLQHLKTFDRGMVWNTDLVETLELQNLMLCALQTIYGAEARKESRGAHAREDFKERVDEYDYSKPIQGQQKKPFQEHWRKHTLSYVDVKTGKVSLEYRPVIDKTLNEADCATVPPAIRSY
Chain of porcine SDH (Q007T0 29-280): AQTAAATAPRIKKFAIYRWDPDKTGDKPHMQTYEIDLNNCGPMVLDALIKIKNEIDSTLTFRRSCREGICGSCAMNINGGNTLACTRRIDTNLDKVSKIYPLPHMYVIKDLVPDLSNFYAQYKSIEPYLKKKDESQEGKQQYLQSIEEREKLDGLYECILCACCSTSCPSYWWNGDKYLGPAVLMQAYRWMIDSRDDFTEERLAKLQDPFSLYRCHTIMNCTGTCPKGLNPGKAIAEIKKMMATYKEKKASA
Chain of porcine SDH (D0VWV4 30-169): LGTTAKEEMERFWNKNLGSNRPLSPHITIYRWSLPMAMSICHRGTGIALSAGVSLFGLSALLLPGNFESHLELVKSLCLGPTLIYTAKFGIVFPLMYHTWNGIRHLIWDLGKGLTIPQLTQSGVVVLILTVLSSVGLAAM
Chain of porcine SDH (A5GZW8 37-159): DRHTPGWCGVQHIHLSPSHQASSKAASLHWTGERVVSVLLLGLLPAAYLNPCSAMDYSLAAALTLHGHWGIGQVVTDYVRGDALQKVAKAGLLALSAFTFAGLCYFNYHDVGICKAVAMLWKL

Q: How did the inhibition at 50 µg/mL (V. mali) turn out when `O=C(Nc1ccccc1-c1ccc(Cl)cc1)c1cccnc1Cl` [Boscalid] was run?
A: 100%

Q: What about the inhibition at 50 µg/mL (B. cinerea) of the same molecule?
A: 100%

Q: What about the IC50 (porcine SDH) of the same molecule?
A: 1670 nM

Q: And the inhibition at 0.5 µM (porcine SDH; read-out: SDH enzymatic inhibition, Inhibition (%) 0.5 µM)?
A: 21.6%

Q: What about the inhibition at 1 µM (porcine SDH; read-out: SDH enzymatic inhibition, Inhibition (%) 1 µM) of the same molecule?
A: 43.3%

Q: And the inhibition at 2 µM (porcine SDH; read-out: SDH enzymatic inhibition, Inhibition (%) 2 µM)?
A: 53.6%

Q: What about the inhibition at 8 µM (porcine SDH; read-out: SDH enzymatic inhibition, Inhibition (%) 8 µM) of the same molecule?
A: 81%
